Experimental data of several laboratories.
Lines come from different studies, so protocols differ.
Observed: metabolic stability
Host: human

SMILES | test system | setting | half-life [min]
CCCCCCCCCCCCCCCC(=O)NCCOC(=O)C[C@@H](CN)CC(C)C | liver microsomes | 1 µM, pH 7.4 | 60.3
CN1CCC(Oc2ccc3c(=O)c4c(F)cc(Cl)cc4[nH]c3c2)CC1 | liver microsomes | 1 µM, pH 7.4 | 55.7
Cc1[nH]c(C)c(S(=O)(=O)Nc2ccc(C(F)(F)F)c(Cl)c2Cl)c1C(=O)N1CCC(F)(F)C1 | liver microsomes |  | 94
O=c1c2c([nH]c3cc(OC(F)(F)F)ccc13)CCCC2 | liver microsomes | 1 µM, pH 7.4 | 8.01
COc1cc(-c2cc(C(C)=O)n3ccccc23)c(OC)cc1Cn1ccnc1 | liver microsomes | pH 7.4 | > 120
O=c1c2ccc(Oc3cccc(OC(F)(F)F)c3)cc2[nH]c2cc(Cl)cc(F)c12 | liver microsomes | 1 µM, pH 7.4 | > 60
O=C(N1CCCCC1)C12CC(c3ccccc3)(C1)C2 | liver microsomes | 2 µM, pH 7.4 | 70.2
OCc1ccc(-c2nn(Cc3ccccc3)c3ccccc23)o1 | liver microsomes |  | 7
O=c1c2ccccc2[nH]c2cc(Oc3ccc(OC(F)(F)F)cc3)ccc12 | liver microsomes | 1 µM, pH 7.4 | > 60
O=c1c2cc(Cl)ncc2[nH]c(=S)n1Cc1cccnc1 | liver microsomes | 1 µM, pH 7.4 | > 186
CCCN(CCC)CCCOc1ccc2c(=O)c3c([nH]c2c1)CCCC3 | liver microsomes | 1 µM, pH 7.4 | 37.3
CCN(CC)CCNC(=O)c1c(C)[nH]c(/C=C2\C(=O)Nc3ccc(F)cc32)c1C | liver microsomes | 1 µM | 24.3
Cc1ncsc1-c1ccc([C@H](CC(=O)N2CC3(C2)CN(c2ccc(C#Cc4ccc(C(=O)N5CCC(n6cc(-c7ccc8c(c7)CCN8C(=O)Cc7cccc(OC(F)(F)F)c7)c7c(N)ncnc76)CC5)cc4)cn2)C3)NC(=O)[C@@H]2C[C@@H](O)CN2C(=O)[C@@H](NC(=O)C2(F)CC2)C(C)(C)C)cc1 | hepatocytes | 1 µM | > 120
O=c1c2cc(Cl)ccc2[nH]c(=S)n1Cc1cccnc1 | liver microsomes | 1 µM, pH 7.4 | > 186
O=C1CCC(N2Cc3cc(C4CCN(Cc5ccccc5)CC4)ccc3C2=O)C(=O)N1 (stereo not shown) | liver microsomes | 1 µM | > 60
Cc1c(C)n(Cc2cccc(OC(C)(C)C(=O)O)c2)c2ccc(C(=O)N[C@@H](C)c3ccc(C(C)(C)C)cc3)cc12 | liver microsomes |  | > 60
Cc1ccc(OCC(=O)N[C@@H](Cc2c[nH]c3ccccc23)C(=O)OC(C)C)cc1 | liver microsomes | 20 mM | 352
O=C(O)Cc1ccccc1Nc1c(Cl)cccc1Cl | liver microsomes | 2 µM, pH 7.4 | 8.3
O=c1c2cc(Cl)c(CO)cc2[nH]c(=S)n1Cc1cccnc1 | liver microsomes | 1 µM, pH 7.4 | 57.1
c1ccc(Oc2ccc(Nc3c4c(nc5ccccc35)CCC4)cc2)cc1 | liver microsomes | 0.5 µM | 57
CCCN(CCC)CCOc1ccc2c(=O)c3c([nH]c2c1)CCCC3 | liver microsomes | 1 µM, pH 7.4 | > 60
Cc1cccc(CNC(=O)c2cn(CCNC(=O)c3ccccc3Sc3c([N+](=O)[O-])ncn3C)c3cc4c(cc3c2=O)OCO4)n1 | blood | 1 µM, whole blood | 509
Nc1nnc(-c2ccccc2O)cc1N1CCN(Cc2ccc(N3CCN(CCOc4cccc5c4C(=O)N(C4CCC(=O)NC4=O)C5=O)CC3)c(F)c2)CC1 (stereo not shown) | liver microsomes | 1 mM | 35
CC(C)C(=O)OCc1cc2[nH]c(=S)n(Cc3cccnc3)c(=O)c2cc1Cl | liver microsomes | 1 µM, pH 7.4 | < 5
O=c1c2c([nH]c3cc(Nc4ccc(OC(F)(F)F)cc4)ccc13)CCCC2 | liver microsomes | 1 µM, pH 7.4 | 20.7
Cc1cc2c(C(=O)O)cccc2n1-c1nc2c(c(NCc3ccccc3)n1)CCCN2 | liver microsomes | 1 µM, pH 7.4 | > 120
CCCCN(CCCC)CCCOc1ccc2c(=O)c3c([nH]c2c1)CCCC3 | liver microsomes | 1 µM, pH 7.4 | 15.1
C=CCn1c(=O)c2cnc(Nc3ccc(N4CCN(C)CC4)cc3)nc2n1-c1ccc2c(n1)[C@@](O)(CC)CC2 | hepatocytes |  | 93
